Two compounds from ChEMBL document CHEMBL5042469, “Unique Molecular Interaction with the Histone Deacetylase 6 Catalytic Tunnel: Crystallographic and Biological Characterization of a Model Chemotype” (J Med Chem, 2021) can be followed below.

Molecules are shown by their SMILES. Activity calls are given as the source filed them. The calls are words filed in the database; no cut-off is given here.

As a reminder, the IC50 is the concentration that gives 50% inhibition.

Assay [1] addresses T1, Protein deacetylase HDAC6 (Homo sapiens) (UniProt Q9UBN7).
T1 sequence (whole entry): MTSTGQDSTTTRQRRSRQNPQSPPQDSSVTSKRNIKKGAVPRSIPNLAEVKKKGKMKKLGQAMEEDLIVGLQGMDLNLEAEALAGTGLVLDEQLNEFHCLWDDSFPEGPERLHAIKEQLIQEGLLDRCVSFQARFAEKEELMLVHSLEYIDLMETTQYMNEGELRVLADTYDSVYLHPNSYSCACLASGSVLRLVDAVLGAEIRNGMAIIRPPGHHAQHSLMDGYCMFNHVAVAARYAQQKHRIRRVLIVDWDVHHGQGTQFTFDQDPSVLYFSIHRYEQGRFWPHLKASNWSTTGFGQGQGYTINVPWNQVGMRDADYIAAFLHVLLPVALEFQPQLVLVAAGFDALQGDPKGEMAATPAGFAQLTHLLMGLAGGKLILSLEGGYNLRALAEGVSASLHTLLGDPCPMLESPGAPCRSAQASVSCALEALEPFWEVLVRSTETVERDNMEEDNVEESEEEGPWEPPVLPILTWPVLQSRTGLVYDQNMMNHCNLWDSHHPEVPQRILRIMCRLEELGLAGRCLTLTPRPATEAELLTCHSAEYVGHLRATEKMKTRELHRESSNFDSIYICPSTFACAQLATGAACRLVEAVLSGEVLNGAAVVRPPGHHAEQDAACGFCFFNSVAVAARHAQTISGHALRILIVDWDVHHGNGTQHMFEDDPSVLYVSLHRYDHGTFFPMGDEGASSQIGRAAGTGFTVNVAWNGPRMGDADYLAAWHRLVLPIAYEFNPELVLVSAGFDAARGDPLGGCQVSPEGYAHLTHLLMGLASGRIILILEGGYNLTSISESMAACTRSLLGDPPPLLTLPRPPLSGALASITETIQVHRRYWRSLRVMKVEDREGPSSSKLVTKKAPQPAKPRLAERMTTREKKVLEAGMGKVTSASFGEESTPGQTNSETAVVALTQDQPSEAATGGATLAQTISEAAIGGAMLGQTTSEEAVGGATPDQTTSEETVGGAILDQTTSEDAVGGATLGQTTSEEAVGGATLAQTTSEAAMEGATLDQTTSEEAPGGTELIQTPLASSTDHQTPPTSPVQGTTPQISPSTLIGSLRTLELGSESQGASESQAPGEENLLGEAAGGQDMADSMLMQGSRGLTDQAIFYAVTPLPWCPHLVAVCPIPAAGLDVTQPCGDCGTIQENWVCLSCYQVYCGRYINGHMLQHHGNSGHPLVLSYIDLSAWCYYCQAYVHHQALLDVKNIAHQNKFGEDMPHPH
In words: Inhibition of HDAC6 in human MV4-11 cells assessed as increase in acetylation of alpha tubulin at 0.25 uM by Western blot analysis. Format: cell-based. An outline of the steps:
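MV4-11 cells incubated with compound for 6 h (0.25–1 μM range), then lysed in RIPA buffer. Lysates were BCA-quantified and run on 4–20% SDS-PAGE, then transferred to nitrocellulose and blocked in 5% milk/PBST. Primary anti-acetyl-α-tubulin mouse monoclonal and HSC70 (1:1000) were applied overnight at 4 °C, followed by HRP anti-mouse (1:5000) and ECL detection.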
For orientation: Immunoblotting shows a protein as a band on a membrane.

The target in assay [2] is T1, Protein deacetylase HDAC6 (Homo sapiens). The assay can be described thus: Inhibition of HDAC6 in human HeLa cells assessed as acetylation of alpha tubulin accumulation at 2 uM by DAPI staining based immunofluorescent assay. Format: cell-based. An outline of the steps: (§1)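 HeLa cells plated to sub-confluency and treated after 24 h with compound at 0.1 or 2 μM for 6 h; DMSO served as vehicle control. Cells were fixed (4% formaldehyde), permeabilized (1% Triton X-100) and blocked in 5% BSA for 1 h at room temperature. Staining used anti-acetyl-α-tubulin (1:100) plus anti-acetyl-H3 Lys18 (1:50) with DAPI counterstain, then imaging and quantification. Values are the mean of duplicates.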

The subject of another assay is OCI-AML-3. The assay can be described thus: Anti-proliferative activity against human AML-3 cells assessed as cell viability measured after 72 hrs by Cell-Titer assay. The class given is functional, cell-based. The conditions noted are these: OCI-AML-3, 72 h. An outline of the steps: (§2)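 Cells in RPMI-1640 with 10% FBS (AML3 in IMDM with 10% FBS). Cells were plated in 96-well plates, and after 24 h compounds or vehicle (0.5% DMSO) were added. CellTiter-Blue was added after 72 h and fluorescence was read at 560/590 nm. IC50 was obtained by non-linear regression.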

Assay [3] is described as follows: Anti-proliferative activity against human MRC9 cells assessed as cell viability measured after 72 hrs by Cell-Titer assay. Format: functional, cell-based. The conditions noted are these: MRC9, 72 h. An outline of the steps: as §2
The target in assay [4] is T1, Protein deacetylase HDAC6 (Homo sapiens). The assay can be described thus: Inhibition of HDAC6 in human HeLa cells assessed as acetylation of alpha tubulin accumulation at 0.1 uM by DAPI staining based immunofluorescent assay. The class given is cell-based. In a few lines: as §1
The test system of another assay is MOLM-13. The assay can be described thus: Anti-proliferative activity against human MOLM-13 cells assessed as cell viability measured after 72 hrs by Cell-Titer assay. Format: functional, cell-based. The conditions noted are these: MOLM-13, 72 h. An outline of the steps:
as §2

Another assay deals with MM1.S. In words: Anti-proliferative activity against human MM1.S cells assessed as cell viability measured after 72 hrs by Cell-Titer assay. Format: functional, cell-based. In a few lines: as §2
Assay [5] is described as follows: Anti-proliferative activity against human AR230 cells assessed as cell viability measured after 72 hrs by Cell-Titer assay. Format: functional, cell-based. In a few lines: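 AR230 cells were maintained in RPMI-1640 with 10% FBS, 2 mM L-glutamine and 1 μM imatinib. Cells were plated in 96-well plates and dosed after 24 h, with 0.5% DMSO as vehicle. CellTiter-Blue fluorescence was read at 560/590 nm after 72 h. IC50 by non-linear regression.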

For a further assay, the system named is U-87 MG. The assay can be described thus: Anti-proliferative activity against human U87G cells assessed as cell viability measured after 72 hrs by Cell-Titer assay. The class given is functional, cell-based, U-87MG ATCC. An outline of the steps:
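U87G cells grown in EMEM with 10% FBS were plated in 96-well plates and dosed after 24 h, with 0.5% DMSO as vehicle. CellTiter-Blue read-out at 560/590 nm fluorescence after 72 h. IC50 by non-linear regression.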

A further assay deals with RPMI-8226. In words: Anti-proliferative activity against human RPMI-8226 cells assessed as cell viability measured after 72 hrs by Cell-Titer assay. The class given is functional, cell-based. The conditions noted are these: RPMI-8226, 72 h. An outline of the steps: as §2
The subject of a further assay is Jurkat. The assay can be described thus: Anti-proliferative activity against human Jurkat cells assessed as cell viability measured after 72 hrs by Cell-Titer assay. Format: functional, cell-based. An outline of the steps:
as §2

The next assay deals with MV4-11. The assay can be described thus: Anti-proliferative activity against human MV4-11 cells assessed as cell viability measured after 72 hrs by Cell-Titer assay. The class given is functional, cell-based. The conditions noted are these: MV4-11, 72 h. In a few lines: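 MV4-11 cells grown in IMDM with 10% FBS were plated in 96-well plates. After 24 h, compounds or vehicle (0.5% DMSO) were added. After 72 h, CellTiter-Blue was added and fluorescence was read at 560/590 nm. IC50 came from non-linear regression.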

The subject of a further assay is HeLa. The assay can be described thus: Anti-proliferative activity against human HeLa cells assessed as cell viability measured after 72 hrs by Cell-Titer assay. The class given is functional, cell-based. In a few lines:
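HeLa cells grown in DMEM with 10% FBS were plated in 96-well plates. After 24 h they were treated with compound or 0.5% DMSO vehicle. CellTiter-Blue was added at 72 h and read at 560/590 nm fluorescence. IC50 from non-linear regression.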

The subject of the next assay is BV-173. The assay can be described thus: Anti-proliferative activity against human BV-173 cells assessed as cell viability measured after 72 hrs by Cell-Titer assay. Format: functional, cell-based. The conditions noted are these: BV-173, 72 h. In a few lines: as §2

Regarding `O=C(CCCCCCNC(=O)c1cnc(N(c2ccccc2)c2ccccc2Cl)nc1)NO` [CITARINOSTAT], the outcome in assay [1] was Active. In addition, the result in assay [2] and in [4] was inactive. The IC50 stood at 7700 nM in the assay on OCI-AML-3; 30400 nM in [3]; 13500 nM with MOLM-13; 1600 nM with MM1.S; 4300 nM in [5]; 9100 nM with U-87 MG. Moreover, the concentration for half-maximal inhibition (IC50) in the assay with RPMI-8226 came out at 6500 nM; in the assay with Jurkat, 1200 nM; with MV4-11, 1200 nM; in the assay on HeLa, 7000 nM; with BV-173 it was 900 nM.
As for `O=C(NO)c1ccc(CN(Cc2cccnc2)S(=O)(=O)c2cc(F)c(F)c(F)c2F)cc1`, the result in [1] and in assay [2] was Active. Besides, the half-inhibitory concentration (IC50) in the assay with OCI-AML-3 was 3300 nM; in assay [3], more than 50000 nM; in the assay with MOLM-13, 2000 nM; in the assay on MM1.S, 700 nM; in [5] it was 1500 nM; in the assay with U-87 MG, 2000 nM. In addition, the 50% inhibitory concentration (IC50) was found to be 700 nM in the assay with RPMI-8226; 1900 nM in the assay on Jurkat; 600 nM in the assay with MV4-11; 3500 nM in the assay on HeLa; 1700 nM in the assay on BV-173. Moreover, the result in assay [4] was inactive.
